Laboratory results: article PMC7925372 (Journal of thrombosis and haemostasis : JTH, 2021)
Numbering of substitutions follows the chain as printed.

Experiments:
[1] = tested on: VKD carboxylation of reporter-protein FIXgla-PC in FIXgla-PC/HEK293 cells; format: cell-based, human; settings: 24 hours
Method in brief: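 FIXgla-PC/HEK293 cells are HEK293 cells stably expressing protein C whose Gla domain is swapped for factor IX's. They were cultured 24 h with test compound, either fixed at 1 μM or at increasing concentrations, as carboxylation substrate. FIXgla-PC carboxylation efficiency was measured by ELISA directly on culture medium. Activity was expressed relative to vitamin K1 set at 100%. Background activity comes from residual K vitamins in fetal bovine serum.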

[2] = tested on: VKD carboxylation of FIXgla-PC in FIXgla-PC/HEK293 cells (KO as substrate); assay: Inhibition of VKD carboxylation in FIXgla-PC/HEK293 cells with 5 μM KO; format: cell-based, human
wild-type VKOR = assay: Inhibition potency of VKAs on VKOR transiently expressed in DGKO reporter cells; format: cell-based, human
VKOR A26P = molecular target: T1, VKOR A26P (Homo sapiens, UniProt Q9BQB6, A26P); assay: Inhibition potency of VKAs on VKOR mutation expressed in DGKO reporter cells; format: cell-based
T1 sequence (Q9BQB6 1-163 A26P): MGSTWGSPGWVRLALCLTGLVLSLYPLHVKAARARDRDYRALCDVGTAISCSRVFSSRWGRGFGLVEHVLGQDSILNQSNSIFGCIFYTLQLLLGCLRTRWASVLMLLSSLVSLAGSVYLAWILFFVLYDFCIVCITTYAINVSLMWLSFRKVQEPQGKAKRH

VKOR F55A = molecular target: T2, VKOR F55A (Homo sapiens, UniProt Q9BQB6, F55A); assay: as above; format: cell-based
T2 sequence (Q9BQB6 1-163 F55A): T1 sequence (Q9BQB6 1-163 A26P) with P26A, F55A

VKOR W59R = molecular target: T3, VKOR W59R (Homo sapiens, UniProt Q9BQB6, W59R); assay: as above; format: cell-based; settings: read-out: IC50 ± standard deviation, 5 μM KO, 24 hours
T3 sequence (Q9BQB6 1-163 W59R): T1 sequence (Q9BQB6 1-163 A26P) with P26A, W59R

VKOR L128R = molecular target: T4, VKOR L128R (Homo sapiens, UniProt Q9BQB6, L128R); assay: as above; format: cell-based; settings: read-out: IC50 ± standard deviation, 5 μM KO, 24 hours
T4 sequence (Q9BQB6 1-163 L128R): T1 sequence (Q9BQB6 1-163 A26P) with P26A, L128R

VKOR Y139F = molecular target: T5, VKOR Y139F (Homo sapiens, UniProt Q9BQB6, Y139F); assay: as above; format: cell-based; settings: read-out: IC50 ± standard deviation, 5 μM KO, 24 hours
T5 sequence (Q9BQB6 1-163 Y139F): T1 sequence (Q9BQB6 1-163 A26P) with P26A, Y139F

[3] = tested on: vitamin K reductase (DGKO reporter cells); format: cell-based, human; settings: increasing concentrations
HEK293 reporter cells = assay: Cell viability assay in reporter cells; format: cell-based, human; settings: corresponding concentrations of the carboxylation assay
[4] = tested on: KO reductase (reduction of KO to vitamin K1); assay: HPLC-based KO reductase activity in GGCX-knockout HEK293 cells; format: cell-based, human; settings: GGCX-knockout HEK293, 10 μM KO, 10 μM compound, 6 hours
Method in brief: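 GGCX-knockout FIXgla-PC/HEK293 cells (CRISPR-Cas9) were incubated 6 h in medium with 10 μM KO, with or without 10 μM test compound; DMSO-treated cells served as control. K vitamins were extracted from the cells and analysed by reversed-phase HPLC. KO reductase activity was scored as vitamin K1 formed, with vitamin E acetate as standard.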

vitamin K reductase = assay: HPLC-based vitamin K reductase activity; format: cell-based, human; settings: DGKO cells, 10 μM vitamin K1, 10 μM compound, 6 hours
Method in brief: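 Reporter cells lacking endogenous VKOR and VKORL (TALEN double knockout) were cultured 6 h with 10 μM vitamin K1, with or without 10 μM test compound; DMSO was the control. Cellular K vitamins were extracted for reversed-phase HPLC. Unstable KH2 was not measured; reduction was coupled to epoxidation, and activity was read as KO produced.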

GGCX = assay: In vitro vitamin K epoxidation activity assay with GGCX enriched microsomes; format: biochemical; settings: FLEEL, FIX-propeptide, KH2, 100 μM compound
[5] = tested on: VKD carboxylation of FIXgla-PC in FIXgla-PC/HEK293 cells; format: cell-based, human; settings: 3 μM inhibitor, increasing concentrations of vitamin K1, 24 hours
[6] = tested on: VKD carboxylation in UBIAD1-knockout FIXgla-PC/HEK293 cells; assay: VKD carboxylation in UBIAD1-knockout FIXgla-PC/HEK293 reporter cells; format: cell-based, human; settings: increasing concentrations, 24 hours
[7] = tested on: UBIAD1 (MK-4 production in HEK293 cells); assay: Conversion of vitamin K derivatives to MK-4 in FIXgla-PC/HEK293 cells; format: cell-based, human; settings: 10 μM VK-K-COT plus 5 μM warfarin, 6 hours, HPLC
[8] = tested on: naturally occurring VKOR mutations; settings: cell-based functional study; cited from earlier work
[9] = tested on: UBIAD1-dependent VKD carboxylation; format: cell-based, human; settings: UBIAD1 transiently expressed in UBIAD1-knockout cells, increasing concentrations
Method in brief: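 FIXgla-PC/HEK293 reporter cells with UBIAD1 knocked out by CRISPR-Cas9 were transiently transfected with UBIAD1 cDNA. Transfected cells were cultured with increasing concentrations of vitamin K analogue. FIXgla-PC carboxylation efficiency in the medium was then measured by ELISA, normalised to vitamin K1 as 100%.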

warfarin-resistant rats = settings: cited from earlier work
[10] = cited from earlier work
[11] = 1 μM vitamin K derivative as substrate, FIXgla-PC/HEK293

In the case of `CC1=C(CC2=CC=CC=CC=C2)C(=O)c2ccccc2C1=O` [VK-M-COT], the “carboxylation activity as substrate, in words” value [1, 11] is reported as “activity lower than the background activity (DMSO)”, the “dose-response of VKD carboxylation on concentration titration” value ([1]; increasing concentrations of vitamin K derivative) is reported as “inhibitory dose-response curve” and the “inhibition of reporter-protein carboxylation, KO as substrate” value ([2]; FIXgla-PC/HEK293, 5 μM KO, increasing concentrations) is reported as “inhibited reporter-protein carboxylation”. The “inhibition potency lower than warfarin (fold)” value ([2]; IC50 ratio to warfarin, FIXgla-PC/HEK293, 5 μM KO) was ~ 20 fold, the “IC50 variation between warfarin-resistant VKOR mutations and wild-type VKOR” value (wild-type VKOR; A26P, F55A, W59R, L128R, Y139F vs wild type) was “less than 3 fold” and the IC50 (VKOR A26P; read-out: IC50 ± standard deviation, VKOR A26P in DGKO cells, 5 μM KO, 24 hours) was 487 ± 75 nM. It also gave an IC50 (VKOR F55A; read-out: IC50 ± standard deviation, VKOR F55A in DGKO cells, 5 μM KO, 24 hours) of 249 ± 66 nM, an IC50 (VKOR W59R) of 615 ± 101 nM and an IC50 (VKOR L128R) of 575 ± 132 nM. For the same compound, the IC50 (VKOR Y139F) was 658 ± 54 nM, the “inhibition of reporter-protein carboxylation, vitamin K1 as substrate” value [3] was “inhibited reporter-protein carboxylation” and the “cytotoxicity (cell viability)” value (HEK293 reporter cells) was “not due to the cytotoxicity”. For the same compound, the “reduction of KO to vitamin K1 (HPLC)” value [4] was “significantly decreased”, the “reduction of vitamin K (production of KO, HPLC)” value (vitamin K reductase) was “significantly decreased” and the “GGCX vitamin K epoxidation activity” value (GGCX) was “inhibits GGCX activity for vitamin K epoxidation”. For the same compound, the “reversal of inhibition of VKD carboxylation by vitamin K1” value [5] was “can be reversed equally with higher concentrations of vitamin K1”.

With `CC1=C(C/C=C(\C)CCC[C@H](C)CCC[C@H](C)CCCC(C)C)C(=O)c2ccccc2C1=O` [vitamin K1, phylloquinone] the “support of VKD carboxylation as substrate in UBIAD1-knockout cells” value (“support of VKD carboxylation” for short) [6] was “can efficiently support VKD carboxylation”.

For `CC(=O)CC(c1ccccc1)c1c(O)c2ccccc2oc1=O` (stereo not shown) [warfarin, reference compound], the IC50 ([2]; Homo sapiens, HEK293, 24 h, read-out: IC50 for VKD carboxylation) was 12.5 nM, the “effect of warfarin-resistant VKOR mutations on inhibition potency” value (wild-type VKOR; all warfarin-resistant VKOR mutations tested vs wild type) was “up to 400 fold” and the “increase of IC50 compared to wild-type VKOR” value (VKOR A26P; A26P vs wild type) was 60 fold. The “increase of IC50 compared to wild-type VKOR” value (VKOR F55A; F55A vs wild type) was 417 fold, the “MK-4 epoxide in cells on VKOR inactivation” value [7] was “MK-4 epoxide accumulated” and the “reversal of inhibition of VKD carboxylation by vitamin K1” value [5] was “can be reversed equally with higher concentrations of vitamin K1”. For the same compound, the “variation of warfarin resistance among naturally occurring VKOR mutations” value [8] was “over 100 fold”.

With `CC1=CC(=O)c2ccccc2C1=O` [menadione] the “support of VKD carboxylation” value [6] was “unable to support reporter-protein carboxylation” and the “VKD carboxylation activity after re-introduction of UBIAD1” value [9] was “regained VKD carboxylation activity”.

For `CC(C)=CCC/C(C)=C/CC/C(C)=C/CC/C(C)=C/CC1=C(C)C(=O)c2ccccc2C1=O` [MK-4, menaquinone-4], the “support of VKD carboxylation” value [6] was “can efficiently support VKD carboxylation”.

In the case of `CC1=C(Cc2ccccc2)C(=O)c2ccccc2C1=O` [VK-M-Ben], the “carboxylation activity (vitamin K1 normalized to 100%)” value [1, 11] is reported as 3% and the “carboxylation activity as substrate, in words” value [1, 11] is reported as “abolished carboxylation activity”.

For `C/C(=C\CC1=C(Cl)C(=O)c2ccccc2C1=O)CCCC(C)CCCC(C)CCCC(C)C` (stereo not shown) [Chloro-K], the “anticoagulant effect in warfarin-resistant rats” value (warfarin-resistant rats) is listed as “effective anticoagulant” and the “antagonism of vitamin K” value [10] is listed as “potent antagonist of vitamin K”.
